# Most compounds without a hit are left out; they make up all but 4.1% or so of the library.
# ATG4B inh – ATG4B (human) cysteine protease inhibition; Q9Y4P1; ATG4B cleavage of LC3-PLA2, NBD-HPC fluorescence, 1 h; inhibition, % at 8.33 µM; 340,000 compounds, 0.51% hits; AID 504462; in the data active = inhibition above about 40%
# Target sequence (Q9Y4P1 whole entry, looked up): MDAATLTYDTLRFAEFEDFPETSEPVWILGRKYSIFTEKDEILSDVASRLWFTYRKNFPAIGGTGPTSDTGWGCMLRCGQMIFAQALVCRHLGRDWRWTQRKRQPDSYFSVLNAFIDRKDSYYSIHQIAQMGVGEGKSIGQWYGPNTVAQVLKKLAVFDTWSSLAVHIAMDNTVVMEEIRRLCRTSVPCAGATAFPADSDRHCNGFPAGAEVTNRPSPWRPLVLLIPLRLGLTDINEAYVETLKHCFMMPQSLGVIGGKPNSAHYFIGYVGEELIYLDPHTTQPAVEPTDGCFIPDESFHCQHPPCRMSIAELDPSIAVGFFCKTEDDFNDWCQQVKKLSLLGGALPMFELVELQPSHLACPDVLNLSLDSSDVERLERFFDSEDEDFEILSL
# SMARCA2 activ – activators of SMARCA2 function; MG213 cells, MMTV-luciferase reporter, dexamethasone, overnight; activation, % at 9.1 µM; 370,000 compounds, 1% hits; in the data active = activation above about 7.8%;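 also: 0% = vehicle wells and 100% = reference activator wells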
# MC4R antag cAMP – antagonists of human melanocortin 4 receptor (MC4R); P32245; MC4R-expressing cells, MTII-stimulated cAMP, LANCE TR-FRET; inhibition, % at 6.5 µM; 360,000 compounds, 0.48% hits; AID 540295;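 active = inhibition above its plate's cutoff, the mean of tested wells on that plate plus 3 SD, cut at about 29% in these data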;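 also: 0% = Melanotan II alone and 100% = Melanotan II plus saturating MCL0020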
#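 Material – human MC4R-expressing U2OS cells · Repeats – no replicates · Detection – TR-FRET with Eu-cAMP and labeled anti-cAMP, 671 nm · Times – compound 30 min, challenge 1 h, detection 1 h · Compound – single nominal compound dose of 6.5 µM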
# MC4R barr agon – human MC4R agonism via beta-arrestin | U2OS MC4R beta-arrestin complementation, luminescence; percent of melanotan II response, DMSO zero | activation, % at 8.9 µM | 360,000 compounds, 0.98% hits | AID 540308;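 active = activation above a per-plate cutoff, the mean activation of sample wells on that plate plus 3 SD, cut at about 8% in these data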
# MPTP inh – inhibitors of mitochondrial permeability transition pore | isolated mouse mitochondria, Ca2+ swelling absorbance, 30 min | inhibition, % at 10 µM | 360,000 compounds, 1.4% hits | AID 602449;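 active = inhibition of 50% or more, scaled per plate between neutral and stimulator controls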;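 also: 0% = DMSO wells given calcium and 100% = 1 mM EGTA wells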
# * marks the source's active call; other numbers are inactive results; x = no result shown.
SMILES,ATG4B inh,SMARCA2 activ,MC4R antag cAMP,MC4R barr agon,MPTP inh
COCC1CCN(Cc2c(C(=O)N3CCOCC3)nc3c(C)cccn23)C1 (stereo not given),x,-5,6,-1,1
COc1ccc(/C=C2\SC(=S)N(CCC(=O)N3CCCCC3)C2=O)cc1,-4,-5,0,-3,2
COc1ccc(OC)c(CN2C(=O)CSCC2(C)c2nnnn2C2CCCC2)c1 (stereo not given),x,-1,x,x,x
CCc1ccc(NC(=O)c2cc(C)on2)cc1,-3,3,-5,-1,-1
Nc1ccc(O)c2c1C(=O)c1ccccc1C2=O,-15,3,15,-3,11
CCOC(=O)Nc1ccc(OC(=O)Oc2ccc(NC(=O)OCC)cc2)cc1,-3,-1,-6,9.5*,-2
Cc1ccc(N2C(=O)C3CC(c4ccccc4)=C4C5C=CC(C6C(=O)N(c7ccc(C)cc7)C(=O)C56)C4C3C2=O)cc1 (stereo not given),10,-2,13,8.6*,-2
O=C(c1ccc2c(c1)OCO2)N1CCC(Oc2cccnc2)CC1,x,-2,x,x,x
COc1ccc(CCC[C@H](CCC(=O)N(c2ccccc2)c2ccccc2)CCc2ccccc2)cc1,x,-4,x,x,x
CC1CC(C)CN(C(=O)c2ccc3c(=O)n(Cc4ccc5c(c4)OCO5)c(=S)[nH]c3c2)C1 (stereo not given),101*,-2,5,-3,25
COc1c(C(CC(C)C)OC(C)=O)ccc2c1C(=O)OCc1cc(C)cc(O)c1O2 (stereo not given),-17,-1,7,8.6*,2
COc1ccc(NC(=O)CCCn2c(=O)oc3ccccc32)cc1Cl,-1,7.8*,-2,-1,5
CCN(CC)CCC=C(c1cccs1)c1cccs1,-19,7.9*,10,0,-1
COC(=O)C1=C(C)N(Cc2cccc(C(F)(F)F)c2)C(=NCc2ccccc2C(F)(F)F)NC1c1ccc(Cl)cc1 (stereo not given),x,-6,x,x,x
NC(CCc1ccccc1)c1csc(NC(=O)NCC2CCCCC2)n1 (stereo not given),x,-1,3,8.7*,3
OCCNc1ncnc2c1nnn2Cc1ccccc1Cl,x,-4,-2,1,0
O=C(Nc1ccccc1)N1CCCN(c2nccc(C(F)(F)F)n2)CC1,-8,7.8*,1,-2,1
CC(=O)Nc1ccc(NC(=O)C(C)OC(=O)CCC2CCCCC2)cc1 (stereo not given),2,0,-2,-1,0
O=C(NC1CCCCN(Cc2cccc(Cl)c2)C1=O)c1cccc([N+](=O)[O-])c1 (stereo not given),x,-3,x,x,x
C[C@@H]1CN([C@H](C)CO)C(=O)c2cc(NC(=O)Nc3ccc(C(F)(F)F)cc3)ccc2O[C@H]1CN(C)Cc1ccc(Cl)c(Cl)c1,x,4,6,-1,-1
COc1ccc(C(C)NCCC(c2ccc(OC(C)C)cc2)c2ccccc2OC)cc1 (stereo not given),-1,-3,0,20*,7
Cc1cccc(-c2cc(C(=O)Nc3cccnc3)c3ccccc3n2)c1,9,3,1,1,0
CC1CCC2(CC1)OCC1(CCC3(COC4(CCC(C)CC4)OC3)C1=O)CO2 (stereo not given),5,0,1,9.2*,-2
O=S(=O)(CC1NCCc2ccccc21)NCCc1ccccc1 (stereo not given),x,-2,x,x,x
CC(=O)Nc1ccc(NC(=O)c2csc([C@@H]3C[C@H](O)[C@@H](CO)O3)n2)cc1,x,0,3,-1,0
SMILES,ATG4B inh,SMARCA2 activ,MC4R antag cAMP,MC4R barr agon,MPTP inh
Cc1[nH]c2ccccc2c1CC(=O)Nc1ccc(Nc2cccnc2)c(-c2ccc(Oc3ccccc3)cc2)c1,x,-5,x,x,x
COc1ccc(S[C@]2(C(=O)N3CCN(c4ncccn4)CC3)CC(=O)N(C(=O)c3ccccc3)[C@@H]2c2ccc(OC)cc2)cc1,x,4,x,x,x
Cc1ccc(-n2nnc3c(=O)oc4ccccc4c32)cc1,4,-2,46*,0,-5
CC(C)Sc1snnc1-c1ccccc1,3,-1,-5,8.9*,0
Cc1ccc(OCC(=O)NC(=S)Nc2ccccn2)c(Br)c1,10,-1,-9,8.6*,4
O=C(OCN1C(=O)c2ccccc2C1=O)C1CCCCC1,-3,0,7,0,1
Cc1ccc(-c2nn(-c3ccccc3)cc2C(=O)Nc2cccc(S(=O)(=O)NC3=NCCC3)c2)cc1,x,-2,8,-1,0
COc1ccc(CN2CN3Cc4cc(F)ccc4C3CS2(=O)=O)cc1 (stereo not given),x,-3,x,x,x
Cc1ccc(C(=O)O)cc1-c1ccc(/C=C2\SC(=O)N(CC(=O)Nc3ccccc3)C2=O)o1,38,-2,32*,0,0
COC(=O)c1cc2c(c3c4cc(C)ccc4n(S(=O)(=O)c4ccc(C)cc4)c13)C(=O)N(Cc1ccccc1OC)C2,x,-6,x,x,x
O=C(NN=C1CCC(=NNC(=O)c2ccccn2)CC1)c1ccccn1,-2,11*,5,-1,0
CCc1ccc(-c2ccc(C(=O)O)cc2)nc1,-8,7.8*,4,0,0
Cn1cc(-c2ccc(C(=O)Nc3cccc(Oc4ccccc4)c3)c3occc23)cn1,x,6,7,9.2*,2
O=C(Nc1nc2ncccn2c1-c1ccc(C(F)(F)F)cc1)c1ccc(F)cc1,x,-1,x,x,x
CN(C(=O)[C@H]1O[C@@H](n2cnc(C(N)=O)n2)[C@H](O)[C@@H]1O)c1ccccc1,x,1,x,x,x
O=C1C(Cc2ccccc2)S/C(=N/N=C/c2ccco2)N1c1ccccc1 (stereo not given),-8,0,7,8.4*,-2
CCOC(=O)C1(CCCc2ccccc2)CCN(C2CCSCC2)CC1,2,6,1,9.2*,4
CCC(=O)Nc1ccc(NC(=O)CSc2nc3cc4c(cc3cc2C)CCC4)cc1,-15,0,1,9.4*,4
CCOc1cccc(N2C(=O)CC(NNC(=O)c3ccc(Br)o3)C2=O)c1 (stereo not given),-4,2,11,-1,6
CC1CCN(Cc2c(C(=O)N/N=C/c3ccc(C(F)(F)F)cc3)nnn2-c2nonc2N)CC1,4,-2,-8,24*,4
O=C(CN1CCN(Cc2ccccc2Cl)CC1)N/N=C\c1ccccc1F,x,-2,x,x,x
CCCCCCCCN1C(=O)[C@@H](CC(=O)NCCC(C)C)C[C@@]2(C(=O)OC)C1=C[C@H](COCc1ccccc1)O[C@@H]2C,x,-3,x,x,x
CC(=O)Nc1ccc(Nc2ncnc3c2cnn3-c2cccc(C)c2)cc1,-19,7.9*,-1,-1,0
CCN1CCCCC(NC(C)=O)C1=O (stereo not given),x,-2,x,x,x
COc1ccc(CCNC(=O)c2sc3cc(C)ccc3c2Cl)cc1,-7,0,2,9.4*,1
Cc1ccc(-n2ncc(Br)c(Br)c2=O)cc1,5,x,45*,1,0
COc1cccc(-c2nc(NCc3ccco3)c3ccccc3n2)c1O,-11,5,-13,18*,4
COc1ccccc1NC(=S)NCc1ccccc1Cl,5,-1,-3,1,0

# Source: PubChem
